Converted amounts (≈) assume the structure as drawn.
Assays:
Oryctolagus cuniculus [1] = species: Oryctolagus cuniculus; assay: Cardiotoxicity in rabbit ventricular wedge assessed as cardiovascular issues upto 10 uM; format: toxicity, Cardiac ventricle
Rattus norvegicus [2] = assay: Cardiotoxicity in rat at 30 to 300 mg/kg, po; format: toxicity, organism-based; set-up: dose 30-300 mg/kg, route oral; details: in vivo
Method in brief: (§1)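 Conscious rats were given oral doses of 30, 100 and 300 mg/kg. Body temperature, cardiovascular and electrocardiographic parameters were monitored.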

Rattus norvegicus [3] = assay: Toxicity in rat assessed as effect on body temperature at 30 to 300 mg/kg, po; format: organism-based; set-up: dose 30-300 mg/kg, route oral; details: in vivo; method in brief: as §1
Oryctolagus cuniculus [4] = species: Oryctolagus cuniculus; assay: Cardiotoxicity in rabbit assessed as liability for torsadogenic arrhythmia; format: toxicity
Oryctolagus cuniculus [5] = species: Oryctolagus cuniculus; assay: Cardiotoxicity in rabbit assessed as effect on contractility; format: toxicity
Oryctolagus cuniculus [6] = species: Oryctolagus cuniculus; assay: Cardiotoxicity in rabbit assessed as effect on cardiac repolarization; format: toxicity, Heart
HepG2 = assay: Cytotoxicity in human HepG2 cells assessed as effect on cell membrane; format: cell-based
[7] = target: Acetylcholine receptor subunit alpha (Homo sapiens) (UniProt P02708); assay: Antagonist activity at nAChR alpha1 (unknown origin) by [35S]GTPgammaS binding assay; format: functional
[8] = target: C-C chemokine receptor type 5 (Homo sapiens, UniProt P51681); assay: Antagonist activity at CCR5 receptor (unknown origin) by [35S]GTPgammaS binding assay; format: functional
[9] = target: T1, C-X-C chemokine receptor type 3 (Homo sapiens, UniProt P49682); assay: Antagonist activity at CXCR3 receptor (unknown origin) by [35S]GTPgammaS binding assay; format: functional
T1 sequence (P49682 whole entry): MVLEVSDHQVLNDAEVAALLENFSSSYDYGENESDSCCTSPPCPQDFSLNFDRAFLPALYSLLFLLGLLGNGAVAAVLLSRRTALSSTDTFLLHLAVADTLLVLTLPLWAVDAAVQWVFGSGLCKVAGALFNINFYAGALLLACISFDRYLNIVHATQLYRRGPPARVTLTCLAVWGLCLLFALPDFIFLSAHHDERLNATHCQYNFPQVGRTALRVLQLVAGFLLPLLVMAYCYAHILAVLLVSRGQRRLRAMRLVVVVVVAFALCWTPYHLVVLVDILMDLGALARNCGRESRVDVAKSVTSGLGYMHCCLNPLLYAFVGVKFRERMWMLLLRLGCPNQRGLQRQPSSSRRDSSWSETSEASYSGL

[10] = target: T2, C-X-C chemokine receptor type 2 (Homo sapiens, UniProt P25025); assay: Antagonist activity at CXCR2 receptor (unknown origin) by [35S]GTPgammaS binding assay; format: functional
T2 sequence (P25025 whole entry): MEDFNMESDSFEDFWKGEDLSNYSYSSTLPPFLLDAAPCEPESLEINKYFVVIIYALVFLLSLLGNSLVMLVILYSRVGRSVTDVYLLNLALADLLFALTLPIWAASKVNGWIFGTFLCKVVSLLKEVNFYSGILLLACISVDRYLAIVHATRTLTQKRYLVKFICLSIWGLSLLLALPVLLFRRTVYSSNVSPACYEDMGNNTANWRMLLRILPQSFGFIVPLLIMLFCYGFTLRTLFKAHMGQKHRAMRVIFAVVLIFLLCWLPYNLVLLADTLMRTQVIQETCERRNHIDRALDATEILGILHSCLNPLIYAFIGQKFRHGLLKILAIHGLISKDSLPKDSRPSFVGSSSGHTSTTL

[11] = target: T3, C-X-C chemokine receptor type 1 (Homo sapiens, UniProt P25024); assay: Antagonist activity at CXCR1 receptor (unknown origin) by [35S]GTPgammaS binding assay; format: functional
T3 sequence (P25024 whole entry): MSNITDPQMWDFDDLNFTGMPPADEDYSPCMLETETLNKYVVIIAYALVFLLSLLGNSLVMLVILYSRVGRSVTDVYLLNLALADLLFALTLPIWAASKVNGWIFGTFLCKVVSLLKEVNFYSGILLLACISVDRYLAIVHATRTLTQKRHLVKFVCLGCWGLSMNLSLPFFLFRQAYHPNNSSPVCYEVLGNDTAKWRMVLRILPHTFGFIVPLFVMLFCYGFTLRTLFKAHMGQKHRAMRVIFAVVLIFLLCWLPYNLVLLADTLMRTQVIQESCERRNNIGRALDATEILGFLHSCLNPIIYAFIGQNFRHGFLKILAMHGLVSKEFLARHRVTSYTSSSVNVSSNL

[12] = target: C-C chemokine receptor type 8 (Homo sapiens, UniProt P51685); assay: Antagonist activity at CCR8 receptor (unknown origin) by [35S]GTPgammaS binding assay; format: functional
[13] = target: C-C chemokine receptor type 2 (Homo sapiens, UniProt P41597); assay: Antagonist activity at CCR2 receptor (unknown origin) by [35S]GTPgammaS binding assay; format: functional
[14] = Oral bioavailability in CD rat at 10 mg/kg administered as suspension; format: ADME, organism-based; details: in vivo
[15] = Oral bioavailability in CD rat at 1 mg/kg administered as suspension; format: ADME, organism-based; details: in vivo
Method in brief: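 Rats received an oral suspension of wet bead-milled material (particle size <1 μm), dosed at 1, 10 and 30 mg/kg.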

[16] = Chemical stability of the compound in PBS using MeOH at pH 7.4 by NMR analysis; format: physicochemical; details: buffer
[17] = Kinetic solubility of the compound in PBS using DMSO at pH 7.4 by NMR analysis; format: physicochemical; details: read-out: Kinetic_solubility
[18] = Chemical stability of the compound in PBS using DMSO at pH 7.4 after 100 hrs by NMR analysis; format: physicochemical; details: buffer, pH 7.4, 100 h
[19] = Kinetic solubility of the compound in PBS using MeOH at pH 7.4 by NMR analysis; format: physicochemical; details: read-out: Kinetic_solubility
[20] = Equilibrium solubility of the compound in Britton-Robinson buffer at pH 10 after 24 hrs by HPLC analysis; format: physicochemical
Method in brief: (§2)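 Solid compound was equilibrated 24 h in Britton–Robinson buffer at the stated pH. Dissolved compound was quantified by HPLC.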

[21] = Equilibrium solubility of the compound in Britton-Robinson buffer at pH 8 after 24 hrs by HPLC analysis; format: physicochemical; method in brief: as §2
[22] = Equilibrium solubility of the compound in fed-state simulated intestinal fluid at pH 6.5 after 24 hrs by HPLC analysis; format: physicochemical
Method in brief: (§3)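 Solid compound was equilibrated 24 h in the stated medium: water, SGF pH 1.6, FeSSIF pH 6.5, FaSSIF pH 6.5 or saline. Dissolved compound was quantified by HPLC.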

[23] = Equilibrium solubility of the compound in simulated gastric fluid at pH 1.6 after 24 hrs by HPLC analysis; format: physicochemical; method in brief: as §3
[24] = Oral bioavailability in Beagle dog at 1 mg/kg; format: ADME, organism-based, Canis lupus familiaris; details: in vivo
[25] = Volume of distribution at steady state in Beagle dog at 0.5 mg/kg, iv; format: ADME, organism-based, Canis lupus familiaris; set-up: dose 0.5 mg/kg, route intravenous; details: beagle, in vivo, read-out: Vdss
[26] = Dissociation constant, pKa of the compound; format: physicochemical
in vivo [27] = details: beagle, dog, iv, 0.5 mg/kg
in vivo [28] = details: beagle, dog, iv, 0.5 mg/kg; remark: listed apart in the source
in vivo [29] = details: CD, rat, iv, 1 mg/kg
[30] = Stability of the compound in solid state at 40 to 50 degC 75 % relative humidity after 1 month by NMR analysis; details: 730.5 h

Sequence of C-C chemokine receptor type 5 (P51681 whole entry): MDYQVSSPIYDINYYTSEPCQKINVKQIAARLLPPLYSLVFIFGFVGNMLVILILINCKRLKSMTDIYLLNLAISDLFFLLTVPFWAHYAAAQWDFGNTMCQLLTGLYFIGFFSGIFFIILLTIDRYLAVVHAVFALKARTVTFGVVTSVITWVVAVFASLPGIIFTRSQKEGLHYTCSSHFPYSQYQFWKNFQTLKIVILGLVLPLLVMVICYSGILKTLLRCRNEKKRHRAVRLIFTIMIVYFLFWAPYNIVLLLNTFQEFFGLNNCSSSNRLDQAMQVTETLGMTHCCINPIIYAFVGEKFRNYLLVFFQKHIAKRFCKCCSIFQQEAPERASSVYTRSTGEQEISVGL
Sequence of C-C chemokine receptor type 2 (P41597 whole entry): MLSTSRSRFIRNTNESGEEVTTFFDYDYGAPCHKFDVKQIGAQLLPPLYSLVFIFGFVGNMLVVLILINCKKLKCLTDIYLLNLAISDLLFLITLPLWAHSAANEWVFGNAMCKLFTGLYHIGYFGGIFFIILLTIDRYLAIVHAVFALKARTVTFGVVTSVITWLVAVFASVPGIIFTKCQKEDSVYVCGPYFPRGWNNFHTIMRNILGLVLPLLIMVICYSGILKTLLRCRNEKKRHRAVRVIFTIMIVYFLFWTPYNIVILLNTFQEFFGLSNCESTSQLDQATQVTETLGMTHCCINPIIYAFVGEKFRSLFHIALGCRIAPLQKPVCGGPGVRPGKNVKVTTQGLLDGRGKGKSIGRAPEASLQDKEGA
Sequence of C-C chemokine receptor type 8 (P51685 whole entry): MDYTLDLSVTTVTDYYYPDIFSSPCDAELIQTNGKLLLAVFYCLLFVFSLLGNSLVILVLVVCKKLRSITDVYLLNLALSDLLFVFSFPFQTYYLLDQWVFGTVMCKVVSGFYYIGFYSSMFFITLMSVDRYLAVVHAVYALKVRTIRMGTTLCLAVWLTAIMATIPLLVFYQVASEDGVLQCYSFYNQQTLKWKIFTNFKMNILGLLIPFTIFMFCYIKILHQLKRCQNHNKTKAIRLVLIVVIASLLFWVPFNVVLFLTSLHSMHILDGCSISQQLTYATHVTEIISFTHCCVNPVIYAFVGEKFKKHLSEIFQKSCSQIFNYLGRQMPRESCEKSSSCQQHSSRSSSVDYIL
Sequence of Acetylcholine receptor subunit alpha (Homo sapiens) (P02708 whole entry): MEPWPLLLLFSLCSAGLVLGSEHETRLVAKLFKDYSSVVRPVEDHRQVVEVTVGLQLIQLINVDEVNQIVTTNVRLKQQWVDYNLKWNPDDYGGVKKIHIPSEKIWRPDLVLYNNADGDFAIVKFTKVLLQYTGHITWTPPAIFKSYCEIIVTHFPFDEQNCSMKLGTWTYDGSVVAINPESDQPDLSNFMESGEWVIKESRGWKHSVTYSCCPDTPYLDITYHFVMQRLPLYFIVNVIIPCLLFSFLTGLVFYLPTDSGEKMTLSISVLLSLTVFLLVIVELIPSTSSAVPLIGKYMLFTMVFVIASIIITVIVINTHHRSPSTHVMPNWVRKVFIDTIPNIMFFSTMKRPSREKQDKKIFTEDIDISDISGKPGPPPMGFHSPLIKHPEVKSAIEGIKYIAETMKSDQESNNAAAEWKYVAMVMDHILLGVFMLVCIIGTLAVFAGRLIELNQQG

## COc1cccc2c1c(NS(=O)(=O)c1ccc(Cl)s1)nn2Cc1cccc(CNC(=O)C(C)(C)O)c1
Oryctolagus cuniculus [1]
  Activity: Non-toxic
Rattus norvegicus [2]
  Activity: Non-toxic
Rattus norvegicus [3]
  Activity: Non-toxic
Oryctolagus cuniculus [4]
  Activity: Non-toxic
Oryctolagus cuniculus [5]
  Activity: Non-toxic
Oryctolagus cuniculus [6]
  Activity: Non-toxic
HepG2
  Activity: Non-toxic
[7]
  pXC50: 5.1
[8]
  IC50: 6.31 µM
[9]
  IC50: > 10 µM
[10]
  IC50: > 10 µM
[11]
  IC50: > 10 µM
[12]
  IC50: > 10 µM
[13]
  IC50: > 10 µM
[14]
  bioavailability: 80%
[15]
  bioavailability: 53%
[16]
  Stability: Unstable
[17]
  solubility kinetic: 270 µg/mL (≈ 492 µM)
[18]
  Stability: Stable
[19]
  solubility kinetic: > 270 µg/mL
[20]
  solubility thermodynamic at 24 h: 1320 µg/mL (≈ 2410 µM)
[21]
  solubility thermodynamic at 24 h: 56 µg/mL (≈ 102 µM)
[22]
  solubility thermodynamic at 24 h: 23 µg/mL (≈ 41.9 µM)
[23]
  solubility thermodynamic at 24 h: 1 µg/mL (≈ 1.82 µM)
[24]
  bioavailability: 97%
[25]
  Vd: 2.2 L/kg
[26]
  pKa: 6.54
In vivo [27]
  half-life: 2.6 h
In vivo [28]
  clearance: 9 mL/min/kg
In vivo [29]
  half-life: 2.5 h
[30]
  Stability: Stable
